Results from ChEMBL document CHEMBL4270646, “Novel antimalarial chloroquine- and primaquine-quinoxaline 1,4-di-N-oxide hybrids: Design, synthesis, Plasmodium life cycle stage profile, and preliminary toxicity studies” (Eur J Med Chem, 2018).
Activity calls are given as the source filed them. The calls are words filed in the database; no cut-off is given here.

Experiments:
[1] = test system: Mus musculus; assay: Acute toxicity in BALB/c mouse assessed as mouse survival at 300 mg/kg, po administered as single dose measured every day for 14 days; assay type: organism-based; conditions: in vivo, 336 h
Summary of the method: (§1)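 Female BALB/c mice, 6-8 weeks old, 20-23 g, in groups of three. Single oral dose of 300 or 500 mg/kg; vehicle DMSO 100% given to controls. Mice watched for signs of toxicity for 4 h after dosing. Physical appearance, injury, pain and illness recorded daily for 14 days. Euthanasia in a CO2 chamber on day 14 or earlier if suffering.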

[2] = test system: Mus musculus; assay: Acute toxicity in BALB/c mouse assessed as appearance of clear and bright eyes at 300 to 500 mg/kg, po administered as single dose measured every day for 14 days; assay type: organism-based; conditions: in vivo, 336 h; summary of the method: as §1
[3] = Cytotoxicity against human HepG2 cells assessed as reduction in cell viability after 48 hrs by MTT assay; assay type: cell-based
Summary of the method: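 Cells seeded at 2 × 10^5 per well and allowed 24 h at 37°C, 5% CO2 to form a monolayer. Dilutions added in triplicate and incubated 48 h. MTT (2 mg/mL) then added for 4 h, followed by DMSO for 20 min at room temperature. Absorbance read at 550 nm; DMSO diluent and untreated cells served as negative controls. CC50 derived from the curve.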

[4] = test system: Plasmodium yoelii; assay: Antiplasmodial activity against Plasmodium yoelii 17XNL sporozoites infected in BALB/c mouse assessed as decrease in peripheral blood parasite levels at 100 mg/kg, po measured at day 5 by […]; assay type: functional, organism-based
Summary of the method: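 BALB/c mice (6-8 weeks, 20-23 g), n=4 per hybrid group and n=5 per control. Dosed orally at 100 mg/kg (100 µL) on days -1, 0, +1 and +2. Vehicle was DMSO 100%; primaquine diphosphate given at 30 mg/kg daily. On day 0, 5 x 10^3 cryopreserved P. yoelii 17XNL sporozoites injected i.v. Parasitaemia read by Giemsa smear and SYBR Green flow cytometry. Groups compared by Kruskal-Wallis test.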

**Q.** For `COc1cc(NC(C)CCCNC(=O)c2c(C)[n+]([O-])c3ccccc3[n+]2[O-])c2ncccc2c1` (centres undefined), which Activity [1] is on record?
**A.** Non-Toxic

**Q.** What about the Activity [2] of the same compound?
**A.** Non-Toxic

**Q.** And the CC50 at 48 h [3]?
**A.** 39.5 µM

**Q.** What about the Activity [4] of the same compound?
**A.** Active
